An excerpt weighted towards active compounds, which were near 1.6% of everything screened.
T cell modulator: T cell immune modulation candidate; 2C CD8+ T cell-vesicle binding, flow cytometry; active compounds read low; response (vesicle binding), % at 7 µM; hit rate 0.068% among 330,000;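 active = response, share of CD8 T cells binding vesicles, and their 90th percentile fluorescence all below set limits, cut at about 80% in these data, passing the limit was not always enough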;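 note: values below 100% mean blocked vesicle binding to the CD8+ T cells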
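Benchmarks: naked versus QL9-loaded vesicles / Assay system: purified 2C TCR transgenic mouse naive CD8+ T cells / Technique: high-throughput flow cytometry with anti-B7-1 and anti-CD8 staining / Timing: Cell–vesicle co-incubation 1.5 h at 37 °C, staining 20 min on ice / Read-out: percent CD8+ FL2 mean versus row control / Probe or stimulus: QL9-loaded Drosophila micro-vesicles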
HKDC1 inh: blocks human hexokinase HKDC1 activity | Q2TB90 | recombinant HKDC1, G6PDH/diaphorase resazurin coupled fluorescence | inhibition, % at 20 µM | hit rate 0.16% among 340,000;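 active = inhibition above about 35% when tested at 20 µM, limit read from the data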;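 note: plate controls were DMSO wells with enzyme for no effect and DMSO wells lacking enzyme for full effect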
Target sequence (Q2TB90 whole entry, looked up): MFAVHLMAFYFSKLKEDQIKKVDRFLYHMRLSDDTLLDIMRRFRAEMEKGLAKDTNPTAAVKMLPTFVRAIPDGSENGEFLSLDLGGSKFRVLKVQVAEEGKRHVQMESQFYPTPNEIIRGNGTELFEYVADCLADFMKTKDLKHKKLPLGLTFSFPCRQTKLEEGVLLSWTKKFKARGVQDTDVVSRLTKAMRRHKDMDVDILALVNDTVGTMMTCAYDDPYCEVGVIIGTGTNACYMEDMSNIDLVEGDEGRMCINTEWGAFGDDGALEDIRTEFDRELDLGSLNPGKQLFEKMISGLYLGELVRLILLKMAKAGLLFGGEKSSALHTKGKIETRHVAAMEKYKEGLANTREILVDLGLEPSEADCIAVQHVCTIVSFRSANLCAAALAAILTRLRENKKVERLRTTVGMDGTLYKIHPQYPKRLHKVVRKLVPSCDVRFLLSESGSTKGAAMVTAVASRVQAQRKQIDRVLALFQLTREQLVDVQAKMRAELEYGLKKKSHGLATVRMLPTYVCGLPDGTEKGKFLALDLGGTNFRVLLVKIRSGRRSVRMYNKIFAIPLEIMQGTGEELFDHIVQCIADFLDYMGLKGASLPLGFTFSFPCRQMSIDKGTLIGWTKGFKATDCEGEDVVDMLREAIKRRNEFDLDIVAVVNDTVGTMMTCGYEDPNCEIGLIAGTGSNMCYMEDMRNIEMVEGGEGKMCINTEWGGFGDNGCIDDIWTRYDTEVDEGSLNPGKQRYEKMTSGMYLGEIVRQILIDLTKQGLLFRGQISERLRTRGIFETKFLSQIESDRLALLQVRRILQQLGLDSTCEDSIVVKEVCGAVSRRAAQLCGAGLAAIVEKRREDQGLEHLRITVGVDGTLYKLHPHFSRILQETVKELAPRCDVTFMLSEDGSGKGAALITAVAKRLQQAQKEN
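Material – in-house recombinant HK5 (HKDC1) enzyme · Quantity – HKDC1 at 5 µg/mL · Buffer or medium – pH 8.0 Tris buffer with 10 mM MgCl2 · Reagent – glucose with 1 mM ATP · Dosing – single 20 µM dose · Times – reaction time 90 min, room temperature, protected from light · Technique – resorufin fluorescence at 613 nm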
PKA-R2B act: PKA-R2B complex activation; P22694+P31323; PKA-R2B holoenzyme dissociation, Cy5-IP20 fluorescence polarization; R2B truncated from residue 108, S112A mutant; 0% DMSO only, 100% 113 µM cGMP; activation, % at 11.4 µM; hit rate 0.079% among 340,000; AID 504700;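 active = activation above a cutoff set at the mean over all compounds plus 3 SD, cut at about 18% in these data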;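 note: higher means more holoenzyme dissociation and a rise in polarization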
PKA-R1A act: PKA-R1A complex activation | PKA-R1A dissociation, Cy5-IP20 fluorescence polarization; scaled: DMSO 0%, 113 µM cGMP 100% | activation, % at 11.4 µM | hit rate 0.083% among 340,000 | AID 504707;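 active = percent activation above the mean of all tested compounds plus 3 SD, cut at about 19% in these data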;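 note: higher means more PKAc released from R1A so a rise in polarization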
ATG4B inhibitor: ATG4B (human) cysteine protease inhibition; Q9Y4P1; ATG4B cleavage of LC3-PLA2, NBD-HPC fluorescence, 1 h; inhibition, % at 8.33 µM; hit rate 0.51% among 340,000; AID 504462; in the data active = inhibition above about 40%
PfGluPho inh: PfG6PD (Plasmodium falciparum) enzyme inhibition | PfGluPho enzyme, NADPH resazurin-diaphorase fluorescence | inhibition, % at 20 µM | hit rate 0.78% among 350,000 | AID 504690;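 active = inhibition reaching at least a set limit at 20 µM in the primary screen, cut at about 59% in these data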;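 note: 0% = DMSO wells with substrate and 100% = DMSO wells lacking glucose-6-phosphate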
Active calls of the source: *; i = inactive; · = no result shown.

SMILES	T cell modulator	HKDC1 inh	PKA-R2B act	PKA-R1A act	ATG4B inhibitor	PfGluPho inh
Cc1nc(N2CCN(C)CC2)c2c3c(sc2n1)CCCC3	470.0	-2.8	2.1	-5.1	1.1	-7.6
COc1cc(/C=N/NC(=O)c2ccc(NS(=O)(=O)c3cccs3)cc2)cc(OC)c1O	80.0*	4.7	-8.7	-11.5	-2.0	4.8
CCc1nn(CC(=O)N2CC(C)CC(C)C2)c(=O)c2cccn12 (stereo not drawn)	242.3	-1.1	-1.5	-0.4	-8.4	9.2
CC(=O)C1=C(c2ccc(Br)cc2)C(=O)c2ccccc2C1=O	286.6	82.7*	-7.5	2.1	28.6	106.0*
CN(CCCNC(=O)CCc1cn(C)c2ccccc12)C1CCCCC1	301.2	-3.0	-5.0	9.1	-3.9	-1.4
CCOC(=O)c1ccc(CNCc2ccccc2)cc1	0.0	-7.9	7.1	-5.0	-0.4	-2.0
CN(C)CCCNc1oc(-c2ccccc2Cl)nc1S(=O)(=O)c1ccc(F)cc1	i	-1.5	0.3	3.3	-6.8	8.7
Cc1ccccc1OCC(=O)O/N=C(\N)c1ccncc1	254.4	4.2	10.1	13.4	-1.0	11.1
CC(NC(=O)c1ccncc1)c1ccc(Cl)cc1Cl (stereo not drawn)	928.8	-3.3	-6.8	0.8	0.5	12.2
Cc1ccc(C(=O)C(c2ccccc2)N2Cc3ccccc3C2=N)cc1 (stereo not drawn)	115.6	1.4	-17.5	-8.4	29.2	64.9*
O=c1c2c(nc3n1CCS3)c1cc(F)ccc1n2Cc1cc(=O)n2cc(Cl)ccc2n1	153.4	7.3	·	·	-8.7	61.7*
NS(=O)(=O)c1ccc(NC(=O)CSc2n[nH]c(=O)n2C2CC2)cc1	204.7	-4.0	-3.0	-9.8	2.3	-14.5
O=C(O)CC(c1ccc(C(F)(F)F)cc1)N1Cc2ccccc2C1=O (stereo not drawn)	237.8	-1.6	3.2	-1.9	0.2	-2.8
COc1ccc(C2CC(=O)N3CN(c4ccccc4F)CSC3=C2C#N)cc1OC (stereo not drawn)	361.8	8.1	-5.3	7.8	-6.4	68.3*
CC(C)CN(C(=O)CN(C)C(=O)Cc1c(F)cccc1Cl)c1c(N)n(CC(C)C)c(=O)[nH]c1=O	·	·	0.0	-12.9	·	-2.5
CCN(CC)c1nc2c(c(=O)[nH]c(=O)n2C)n1CCCc1ccccc1	230.5	-6.0	-6.7	3.4	-0.1	5.1
CN(C(=O)Nc1ccccc1)C1CCS(=O)(=O)C1 (stereo not drawn)	501.8	-1.3	-5.7	4.0	6.0	-2.5
Oc1ccccc1C=NN=Cc1c(O)ccc2ccccc12	·	10.2	-4.6	4.0	4.5	-6.6
CC(=O)c1ccc(NC(=O)c2noc(C)c2[N+](=O)[O-])cc1	296.1	-6.0	-3.0	-3.5	13.4	-8.6
COc1ccc(S(=O)(=O)Oc2ccccc2C(=S)N2CCOCC2)cc1	527.1	·	-5.3	-2.0	·	·
Cc1ccc(S(=O)(=O)N2CCCCC2)cc1NC(=O)COC(=O)CN1C(=O)NC2(CC(C)CC(C)(C)C2)C1=O (stereo not drawn)	·	0.2	1.3	-6.3	-4.6	7.1
CC1(C)Cc2c(C#N)c(NC3CCCCC3)nc(-c3ccco3)c2CO1	0.0*	·	-0.7	2.5	·	·
CC(C)=C[C@@H]1C[C@H](C)[C@H]2CC[C@H](C)c3c(O)c(O)c(C)c1c32	535.6	21.1	-3.0	-1.0	1.0	79.1*
CCc1nc(SCC(=O)c2ccccc2)c2c(=O)n(C)c(=O)n(C)c2n1	71.3	-2.7	-1.0	-11.5	27.5	57.9
C=CCC[C@H](Cc1ccc(F)cc1)C(=O)OC[C@H](C)NC(=O)[C@@H](CC=C)CC(=O)N[C@H](CO)Cc1ccccc1	61.0*	8.0	-2.8	-1.9	-5.4	26.8
SMILES	T cell modulator	HKDC1 inh	PKA-R2B act	PKA-R1A act	ATG4B inhibitor	PfGluPho inh
CC(=O)n1cc(CO)c2ccccc21	333.7	-7.0	-7.6	-10.6	-10.6	15.0
COc1ccc(OC)c(C2CC(=O)N3CN(c4ccccc4)CSC3=C2C#N)c1 (stereo not drawn)	659.8	12.1	-0.2	-3.9	-5.8	80.8*
Cc1ccc(C)c(OC(=O)c2cncc(Br)c2)c1	0.0*	-1.1	-7.5	-1.4	2.2	-9.7
Nc1ccccc1Sc1nc2ccccc2[nH]1	508.3	1.3	1.6	-1.6	-6.5	62.1*
CCOc1ccc(N2CC(O)=C(c3nc4ccccc4c(=O)[nH]3)C2=N)cc1	111.9	-3.9	-1.2	-2.9	-13.9	0.6
O=C(CCl)Nc1nc(-c2ccco2)c(-c2ccco2)s1	184.1	24.8	-2.6	0.5	4.6	20.2
Oc1ccc(N=Cc2ccc(-c3cccs3)s2)cc1	259.0	15.4	-0.5	3.0	-5.0	71.6*
COc1ccc(-c2cn3cccc(C)c3n2)cc1F	98.9	-5.5	-1.2	6.7	-13.3	26.0
Cc1ncoc1C(=O)N1CCCC(N2CCN(c3ccccc3F)CC2)C1 (stereo not drawn)	382.1	-1.1	-0.2	10.8	0.6	-17.7
CCN(c1ccccc1)S(=O)(=O)c1ccc(Cl)c(NC(=O)CN(C)C2CCN(C)CC2)c1	138.2	-1.0	3.2	2.1	3.3	-12.2
Cc1cc(O)c(C=O)c2c1C(=O)Oc1c(CO)c(O)c3c(c1O2)C(O)OC3=O (stereo not drawn)	336.9	36.8*	3.1	6.9	86.2*	24.7
N#CC1=C2SCN(Cc3ccccc3)CN2C(=O)CC1c1ccc2c(c1)OCO2 (stereo not drawn)	369.0	17.0	2.3	-6.2	8.1	60.7*
O=c1cnn([C@@H]2O[C@H](CO)[C@@H](O)[C@H]2O)c(=O)[nH]1	432.3	-1.2	-7.5	-8.9	3.0	-17.5
C/C(=N\NC(=O)c1c(C)nc2ccccn12)c1ccccc1F	470.2	0.5	0.0	0.4	6.0	-13.2
CC(N)c1ccc(Cl)cc1Cl (stereo not drawn)	32.3*	-7.6	2.8	3.1	-3.2	11.4
COc1ccc2nc(SC(C)C(=O)NCC(=O)Nc3ccc(F)c(F)c3F)[nH]c2c1 (stereo not drawn)	·	-2.5	4.1	-9.8	-4.5	40.5
CC(=O)N1CCN(C(=S)c2ccc(-c3ccc(Cl)cc3)o2)CC1	257.6	-6.2	-11.3	3.2	2.7	62.0*
COc1ccc(S(=O)(=O)N2CCCCC2)cc1C(=O)N1CCCC1	0.0*	-3.7	-9.2	-7.9	-2.2	-8.1
CN(C)CCNc1oc(-c2ccccc2Cl)nc1S(=O)(=O)c1ccccc1	0.0*	-1.2	6.1	-11.0	1.3	2.5
COc1cccc(NC(=O)Nc2ccc3nc(C)c(C)nc3c2)c1	72.8*	3.5	0.2	2.5	-0.1	7.3
O=C(CCC(=O)Nc1ccc(F)cc1)N/N=C/c1ccccc1	183.7	2.6	6.3	15.6	-0.7	43.7

Source: PubChem
